Data from article PMC4750707 (Antimicrobial Agents and Chemotherapy, 2016).
≈ marks a conversion by molar mass, not a printed value.

Key:
[1] = test system: E. coli; experiment: Broth microdilution MIC; type: cell-based; conditions: Escherichia coli
Summary of the method: (§1)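 MICs by CLSI broth microdilution in cation-adjusted Mueller-Hinton broth. Strains grown in BHI broth at 35°C: E. coli K-12, P. aeruginosa 1771 and S. aureus ATCC 29213. H. influenzae Rd grown in BHI with Haemophilus test medium supplement (hemin and β-NAD, 15 μg/ml each).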

[2] = test system: E. coli PBP5/6; experiment: PBP competition assay with Bocillin FL; type: binding, Escherichia coli; conditions: E. coli K-12 membranes; Bocillin FL 100 μM
Summary of the method: (§2)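 E. coli K-12 or P. aeruginosa 1771 grown in BHI at 35°C to A600 ~1.5. Cells in 50 mM phosphate pH 7.0 were French-pressed; membranes pelleted at 150,000 × g. Membranes (10–20 μg protein) were pre-incubated with test compound 10 min at 30°C, then Bocillin FL (100 μM final) 20 min. SDS-PAGE, fluorescence scan. IC50 in μg/ml from ≥8 concentrations versus no-drug control.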

[3] = test system: P. aeruginosa; experiment: Broth microdilution MIC; type: cell-based; conditions: Pseudomonas aeruginosa
Summary of the method: as §1

[4] = target: S. aureus PBP3 (Staphylococcus aureus, UniProt Q9XDB3); experiment: PBP competition assay with Bocillin FL; type: binding
Summary of the method: (§3)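 S. aureus ATCC 29213 membranes were prepared in KPN buffer pH 7.5. Lysis used lysostaphin 400 μg/ml for 1 h at 37°C plus protease inhibitors, DNase and RNase, then French press. Membranes (10–20 μg protein) received test compound for 10 min at 30°C, then Bocillin FL 100 μM final for 20 min. SDS-PAGE band volumes; IC50 from three assays of six concentrations versus no-drug control.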

[5] = test system: S. pneumoniae; experiment: Broth microdilution MIC; type: cell-based; conditions: Streptococcus pneumoniae
Summary of the method: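 MICs by CLSI broth microdilution in cation-adjusted Mueller-Hinton broth plus 2.5% lysed horse blood. S. pneumoniae R6 grown on blood agar at 37°C under 5% CO2.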

[6] = target: T1, E. coli PBP1b (Escherichia coli, UniProt P02919); experiment: PBP competition assay with Bocillin FL; type: binding
T1 sequence (P02919 1-844): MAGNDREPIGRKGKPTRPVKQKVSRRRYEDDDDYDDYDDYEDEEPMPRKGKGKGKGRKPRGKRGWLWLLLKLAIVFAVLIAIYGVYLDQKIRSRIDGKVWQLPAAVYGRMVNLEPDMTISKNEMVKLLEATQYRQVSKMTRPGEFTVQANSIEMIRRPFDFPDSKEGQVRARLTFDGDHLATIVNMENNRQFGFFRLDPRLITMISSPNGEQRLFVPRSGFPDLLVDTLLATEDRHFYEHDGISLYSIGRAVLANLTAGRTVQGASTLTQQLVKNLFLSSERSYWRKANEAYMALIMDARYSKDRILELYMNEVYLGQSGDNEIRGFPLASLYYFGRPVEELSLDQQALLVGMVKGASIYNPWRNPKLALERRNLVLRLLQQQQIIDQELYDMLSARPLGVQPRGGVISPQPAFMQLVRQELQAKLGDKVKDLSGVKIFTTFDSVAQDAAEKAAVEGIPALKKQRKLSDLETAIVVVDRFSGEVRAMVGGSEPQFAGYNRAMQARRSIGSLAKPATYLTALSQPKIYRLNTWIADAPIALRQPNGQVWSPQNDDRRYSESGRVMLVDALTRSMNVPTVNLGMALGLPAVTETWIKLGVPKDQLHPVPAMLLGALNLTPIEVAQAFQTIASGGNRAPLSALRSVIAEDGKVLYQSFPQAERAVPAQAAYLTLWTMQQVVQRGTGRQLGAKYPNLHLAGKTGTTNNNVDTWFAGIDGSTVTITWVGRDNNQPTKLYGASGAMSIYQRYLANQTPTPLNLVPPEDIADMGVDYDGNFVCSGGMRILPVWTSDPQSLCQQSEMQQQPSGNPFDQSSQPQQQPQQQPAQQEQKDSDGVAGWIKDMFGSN
Summary of the method: as §2

[7] = target: P. aeruginosa PBP3 (Pseudomonas aeruginosa, UniProt G3XD46); experiment: PBP competition assay with Bocillin FL; type: binding
Sequence of P. aeruginosa PBP3 (G3XD46 whole entry): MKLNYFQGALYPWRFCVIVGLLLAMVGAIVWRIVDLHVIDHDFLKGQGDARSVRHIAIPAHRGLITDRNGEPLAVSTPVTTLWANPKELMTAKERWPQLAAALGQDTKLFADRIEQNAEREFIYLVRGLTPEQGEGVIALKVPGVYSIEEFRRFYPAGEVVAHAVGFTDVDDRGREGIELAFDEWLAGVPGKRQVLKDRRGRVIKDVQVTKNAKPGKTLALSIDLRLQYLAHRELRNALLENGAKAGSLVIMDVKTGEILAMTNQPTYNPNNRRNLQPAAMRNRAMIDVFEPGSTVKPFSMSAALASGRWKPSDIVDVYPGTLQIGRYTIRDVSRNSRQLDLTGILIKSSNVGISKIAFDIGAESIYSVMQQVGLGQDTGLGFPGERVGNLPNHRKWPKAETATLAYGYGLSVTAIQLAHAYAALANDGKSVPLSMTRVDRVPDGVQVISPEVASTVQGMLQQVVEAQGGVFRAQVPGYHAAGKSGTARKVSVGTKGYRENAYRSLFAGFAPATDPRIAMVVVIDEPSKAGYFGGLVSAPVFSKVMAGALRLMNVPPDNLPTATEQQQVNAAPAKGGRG

[8] = target: T2, S. aureus PBP4 (Staphylococcus aureus, UniProt P72355); experiment: PBP competition assay with Bocillin FL; type: binding
T2 sequence (P72355 25-431): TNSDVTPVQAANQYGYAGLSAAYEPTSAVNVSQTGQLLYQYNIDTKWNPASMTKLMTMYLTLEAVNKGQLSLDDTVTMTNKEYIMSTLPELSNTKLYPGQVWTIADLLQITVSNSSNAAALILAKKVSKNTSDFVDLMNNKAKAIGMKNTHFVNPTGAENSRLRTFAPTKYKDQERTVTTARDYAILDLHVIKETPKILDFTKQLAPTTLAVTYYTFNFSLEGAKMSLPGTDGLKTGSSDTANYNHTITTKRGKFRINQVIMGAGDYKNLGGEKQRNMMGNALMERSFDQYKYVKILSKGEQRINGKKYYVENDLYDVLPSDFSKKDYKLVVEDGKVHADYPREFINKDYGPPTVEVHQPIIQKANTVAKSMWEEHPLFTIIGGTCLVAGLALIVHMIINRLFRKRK

[9] = target: S. aureus PBP2 (Staphylococcus aureus, UniProt Q9R744); experiment: PBP competition assay with Bocillin FL; type: binding
Summary of the method: as §3

[10] = target: T3, E. coli PBP3 (Escherichia coli, UniProt P0AD68); experiment: PBP competition assay with Bocillin FL; type: binding
T3 sequence (P0AD68 1-588): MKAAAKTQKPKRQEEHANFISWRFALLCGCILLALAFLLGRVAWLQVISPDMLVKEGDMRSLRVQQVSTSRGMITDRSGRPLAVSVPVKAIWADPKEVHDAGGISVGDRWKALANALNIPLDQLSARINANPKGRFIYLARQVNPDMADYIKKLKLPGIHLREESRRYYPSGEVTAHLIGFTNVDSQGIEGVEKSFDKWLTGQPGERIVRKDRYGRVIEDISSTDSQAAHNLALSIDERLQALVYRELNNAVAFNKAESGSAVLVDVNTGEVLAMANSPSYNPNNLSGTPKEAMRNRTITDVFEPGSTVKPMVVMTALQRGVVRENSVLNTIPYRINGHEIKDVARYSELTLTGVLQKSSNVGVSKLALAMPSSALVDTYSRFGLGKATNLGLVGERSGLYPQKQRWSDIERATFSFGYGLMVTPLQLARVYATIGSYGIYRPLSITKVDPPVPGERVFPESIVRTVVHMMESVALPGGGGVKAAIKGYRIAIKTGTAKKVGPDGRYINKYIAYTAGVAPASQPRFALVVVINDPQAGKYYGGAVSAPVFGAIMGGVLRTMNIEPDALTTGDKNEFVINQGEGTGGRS
Summary of the method: as §2

[11] = test system: S. aureus; experiment: Broth microdilution MIC; type: cell-based; conditions: Staphylococcus aureus, ATCC29213
Summary of the method: as §1

| MIC [1] | Relative binding (IC50) for PBP 5/6 [2] | MIC [3] | IC50 [4] | MIC [5] | IC50 [6] | IC50 [7] | IC50 [8] | IC50 [9] | IC50 [10] | MIC [11] | Binding to S. aureus PBP4 revealed by reduction of Bocillin FL labeling ([8]; S. aureus membranes, in presence of avibactam fixed at 4 μg/ml) | SMILES |
| --- | --- | --- | --- | --- | --- | --- | --- | --- | --- | --- | --- | --- |
| 8 mg/L (≈ 30.2 µM) | >13 mg/L | > 128 mg/L | 588 µM | 256 mg/L (≈ 965 µM) | > 49 µM | 6.79 µM | > 965 µM | 192 µM | > 49 µM | 256 mg/L (≈ 965 µM) | – | NC(=O)[C@@H]1CC[C@@H]2CN1C(=O)N2OS(=O)(=O)O [AVI, avibactam] |
| 0.06 to 0.1 mg/L (≈ 0.184 to 0.307 µM) | – | – | – | – | > 39.9 µM | – | – | – | > 39.9 µM | – | – | CC1(C)S[C@@H]2[C@H](/N=C/N3CCCCCC3)C(=O)N2[C@H]1C(=O)O [MEC, amdinocillin] |
| 0.5 mg/L (≈ 0.915 µM) | >25 mg/L | 4 mg/L (≈ 7.32 µM) | > 14.6 µM | – | 14.6 µM | 0.0732 µM | > 14.6 µM | 1.28 µM | 0.366 µM | 16 mg/L (≈ 29.3 µM) | affinity for PBP4 was much lower | CC(C)(O/N=C(\C(=O)N[C@@H]1C(=O)N2C(C(=O)[O-])=C(C[n+]3ccccc3)CS[C@H]12)c1csc(N)n1)C(=O)O [CAZ, ceftazidime] |
